# Data: ChEMBL document CHEMBL4145530, “Design, synthesis and pharmacological evaluation of N-benzyl-piperidinyl-aryl-acylhydrazone derivatives as donepezil hybrids: Discovery of novel multi-target anti-alzheimer prototype drug candidates” (Eur J Med Chem, 2018)
# Molecular target: Acetylcholinesterase (Electrophorus electricus) (UniProt O42275)
# Assay: Inhibition of electric eel AChE at 100 uM using acetylthiocholine iodide as substrate preincubated for 10 mins followed by substrate addition by Ellman's method relative to control
# Conditions: not given
# Sequence of Acetylcholinesterase (Electrophorus electricus) (O42275 24-633 limits assumed): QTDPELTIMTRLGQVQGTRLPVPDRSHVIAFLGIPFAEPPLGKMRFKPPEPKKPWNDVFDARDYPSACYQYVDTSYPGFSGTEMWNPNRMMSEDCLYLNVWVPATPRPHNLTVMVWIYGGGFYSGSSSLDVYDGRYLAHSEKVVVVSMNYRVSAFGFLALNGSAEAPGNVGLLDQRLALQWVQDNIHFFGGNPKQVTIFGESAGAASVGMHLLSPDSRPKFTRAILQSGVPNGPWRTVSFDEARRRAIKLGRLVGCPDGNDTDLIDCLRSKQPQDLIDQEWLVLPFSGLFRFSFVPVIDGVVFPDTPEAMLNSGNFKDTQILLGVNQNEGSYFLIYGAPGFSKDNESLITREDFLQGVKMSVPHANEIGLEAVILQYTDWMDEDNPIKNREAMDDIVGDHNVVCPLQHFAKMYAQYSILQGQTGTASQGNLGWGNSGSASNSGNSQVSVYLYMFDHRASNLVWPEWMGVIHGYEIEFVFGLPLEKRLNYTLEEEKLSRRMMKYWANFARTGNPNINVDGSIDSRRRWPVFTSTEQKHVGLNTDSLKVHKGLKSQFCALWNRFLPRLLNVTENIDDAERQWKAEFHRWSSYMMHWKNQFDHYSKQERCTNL
row,Compound,inhibition [%]
1,Nc1ccc(/C=N/NC(=O)c2ccc(CN3CCCC(O)C3)cc2)cc1 (stereo not drawn),> 60
2,O=C(N/N=C/c1ccccc1)c1ccc(CN2CCCC(O)C2)cc1 (stereo not drawn),> 60

# Test system: Mus musculus
# Assay: Anti-inflammatory activity in Swiss mouse assessed as reduction in carrageenan-induced paw edema by measuring paw volume […] po pretreated for 1 hr followed by carrageenan injection and measured after 1 to 5 hrs by plethysmometric method (reference value: 67.73 +/- 4.2 uL)
# Type: functional
# Conditions: not given
# Summary of the method: (§1)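 Male Swiss mice (22–28 g) were fasted overnight and dosed orally with vehicle (2% DMSO in sterile saline), compound or indomethacin 1 h before intraplantar carrageenan. Groups (n=10) were matched on basal paw volume. Right hind paw volume was read by plethysmometer at 1, 3 and 5 h and expressed as change from basal.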
row,Compound,Activity [µL]
1,CC(=O)OC1CCCN(Cc2ccc(C(=O)N/N=C/c3ccc(N)cc3)cc2)C1 (stereo not drawn),11.43
2,COc1ccc2c(c1)c(CC(=O)O)c(C)n2C(=O)c1ccc(Cl)cc1 [INDOMETHACIN],14.29
3,O=C(N/N=C/c1ccc(N2CCOCC2)cc1)c1ccc(CN2CCCC(O)C2)cc1 (stereo not drawn),21.43

# Test system: Mus musculus
# Assay: Inhibition of serum COX2 level in Swiss mouse model of carragenan-induced paw edema at 100 mM/kg, po pretreated for 1 hr followed by carrageenan treatment measured after 3 hrs by ELISA
# Type: functional
# Conditions: not given
# Summary of the method: (§2)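 Swiss mice (n=8) received compound (100 mM/kg) or vehicle orally 1 h before intraplantar carrageenan; indomethacin was the positive control. Three hours later, blood was drawn from the heart under chloral hydrate anaesthesia and serum was collected. COX-1 and COX-2 protein was measured by sandwich ELISA read at 450 nm and expressed as percent COX level.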
row,Compound,inhibition (INH) [%]
1,COc1ccc2c(c1)c(CC(=O)O)c(C)n2C(=O)c1ccc(Cl)cc1 [INDOMETHACIN],40

# Test system: Mus musculus
# Assay: Anti-inflammatory activity in po dosed Swiss mouse assessed as reduction in carrageenan-induced paw edema pretreated for 1 hr followed by carrageenan injection and measured after 1 to 5 hrs by plethysmometric method
# Type: functional
# Conditions: read-out: ID50 (the source's name)
# Summary of the method: as §1
row,Compound,ED50 [µmol/kg]
1,CC(=O)OC1CCCN(Cc2ccc(C(=O)N/N=C/c3ccc(N)cc3)cc2)C1 (stereo not drawn),4.2
2,COc1ccc2c(c1)c(CC(=O)O)c(C)n2C(=O)c1ccc(Cl)cc1 [INDOMETHACIN],2.12
3,O=C(N/N=C/c1ccc(N2CCOCC2)cc1)c1ccc(CN2CCCC(O)C2)cc1 (stereo not drawn),2.67

# Test system: Mus musculus
# Assay: Antinociceptive activity in formalin-induced Swiss mouse model of hyperalgesia assessed as time spent licking the injected paw in last phase at […], po pretreated for 1 hr followed by formalin injection and measured at 20 to 30 mins (reference value: 135.8 +/- 10.7 secs)
# Type: functional
# Conditions: not given
row,Compound,Time [s]
1,CC(=O)OC1CCCN(Cc2ccc(C(=O)N/N=C/c3ccc(N)cc3)cc2)C1 (stereo not drawn),69.75
2,COc1ccc2c(c1)c(CC(=O)O)c(C)n2C(=O)c1ccc(Cl)cc1 [INDOMETHACIN],22.75
3,O=C(N/N=C/c1ccc(N2CCOCC2)cc1)c1ccc(CN2CCCC(O)C2)cc1 (stereo not drawn),69.67

# Molecular target: T1, Prostaglandin G/H synthase 1 (Ovis aries) (UniProt P05979)
# T1 sequence (whole entry): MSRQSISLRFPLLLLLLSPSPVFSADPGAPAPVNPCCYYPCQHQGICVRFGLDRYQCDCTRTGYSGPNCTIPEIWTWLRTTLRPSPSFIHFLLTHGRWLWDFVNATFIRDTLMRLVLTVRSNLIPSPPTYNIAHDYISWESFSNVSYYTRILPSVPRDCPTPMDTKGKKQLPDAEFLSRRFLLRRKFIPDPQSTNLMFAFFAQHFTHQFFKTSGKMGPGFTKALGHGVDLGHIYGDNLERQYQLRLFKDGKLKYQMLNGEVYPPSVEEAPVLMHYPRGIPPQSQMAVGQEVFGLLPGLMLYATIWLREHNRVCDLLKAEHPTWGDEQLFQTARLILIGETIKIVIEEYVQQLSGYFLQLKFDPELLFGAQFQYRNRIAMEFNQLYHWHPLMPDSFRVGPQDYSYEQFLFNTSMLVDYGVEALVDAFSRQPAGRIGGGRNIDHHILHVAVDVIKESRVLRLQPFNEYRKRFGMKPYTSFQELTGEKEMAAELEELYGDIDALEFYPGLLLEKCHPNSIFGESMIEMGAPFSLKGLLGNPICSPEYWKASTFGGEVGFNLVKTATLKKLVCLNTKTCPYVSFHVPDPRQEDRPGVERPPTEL
# Assay: Inhibition of ovine COX1 at 10 uM using arachidonic acid as substrate preincubated for 120 mins followed by substrate addition measured for 5 secs by chemiluminescence assay relative to control
# Conditions: not given
# Summary of the method: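 COX-1 or COX-2 with heme was preincubated 120 min with compound (10 µM) in assay buffer. Arachidonic acid and a chemiluminescent substrate were then added at room temperature and peroxidative activity was read for 5 s; ibuprofen was the reference. Selectivity index was taken as the ratio of maximum COX-2 inhibition to COX-1 inhibition. Two independent experiments.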
row,Compound,inhibition [%]
1,CC(C)Cc1ccc(C(C)C(=O)O)cc1 (stereo not drawn),88

# Test system: Mus musculus
# Assay: Antinociceptive activity in carrageenan-induced Swiss mouse model of mechanical hyperalgesia assessed as mechanical hyperalgesic index pretreated orally for 1 hr followed by carrageenan challenge by Von Frey filament assay
# Type: functional
# Conditions: not given
# Summary of the method: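 Swiss mice were placed in wire-screen acrylic boxes 60 min before testing. Vehicle, compound or indomethacin was given orally 1 h before intraplantar carrageenan. Mechanical threshold was found by the von Frey up-and-down method, with at least 6 trials at 10 s intervals, raising filament mass until paw withdrawal. Results are given as threshold in grams; n=8.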
row,Compound,Activity_index
1,CC(=O)OC1CCCN(Cc2ccc(C(=O)N/N=C/c3ccc(N)cc3)cc2)C1 (stereo not drawn),146.1
2,COc1ccc2c(c1)c(CC(=O)O)c(C)n2C(=O)c1ccc(Cl)cc1 [INDOMETHACIN],158.1
3,O=C(N/N=C/c1ccc(N2CCOCC2)cc1)c1ccc(CN2CCCC(O)C2)cc1 (stereo not drawn),83.96
4,CC(=O)OC1CCCN(Cc2ccc(C(=O)N/N=C/c3ccc(Br)cc3)cc2)C1 (stereo not drawn),206.9
5,Nc1ccc(/C=N/NC(=O)c2ccc(CN3CCCC(O)C3)cc2)cc1 (stereo not drawn),244.4
6,CC(=O)Oc1ccc(/C=N/NC(=O)c2ccc(CN3CCCC(OC(C)=O)C3)cc2)cc1 (stereo not drawn),353.1

# Test system: Mus musculus
# Assay: Inhibition of serum COX1 level in Swiss mouse model of carragenan-induced paw edema at 100 mM/kg, po pretreated for 1 hr followed by carrageenan treatment measured after 3 hrs by ELISA
# Type: functional
# Conditions: not given
# Summary of the method: as §2
row,Compound,inhibition (INH) [%]
1,COc1ccc2c(c1)c(CC(=O)O)c(C)n2C(=O)c1ccc(Cl)cc1 [INDOMETHACIN],52

# Test system: Mus musculus
# Assay: Antinociceptive activity in formalin-induced Swiss mouse model of hyperalgesia assessed as time spent licking the injected paw in early phase at 39 mM/kg, po pretreated for 1 hr followed by formalin injection and measured up to 5 mins (reference value: 74 +/- 7.7 secs)
# Type: functional
# Conditions: not given
row,Compound,Time [s]
1,CN1CC[C@]23c4c5ccc(O)c4O[C@H]2[C@@H](O)C=C[C@H]3[C@H]1C5 [MORPHINE],7.5

# Molecular target: Acetylcholinesterase (Electrophorus electricus, UniProt O42275)
# Sequence (O42275 whole entry): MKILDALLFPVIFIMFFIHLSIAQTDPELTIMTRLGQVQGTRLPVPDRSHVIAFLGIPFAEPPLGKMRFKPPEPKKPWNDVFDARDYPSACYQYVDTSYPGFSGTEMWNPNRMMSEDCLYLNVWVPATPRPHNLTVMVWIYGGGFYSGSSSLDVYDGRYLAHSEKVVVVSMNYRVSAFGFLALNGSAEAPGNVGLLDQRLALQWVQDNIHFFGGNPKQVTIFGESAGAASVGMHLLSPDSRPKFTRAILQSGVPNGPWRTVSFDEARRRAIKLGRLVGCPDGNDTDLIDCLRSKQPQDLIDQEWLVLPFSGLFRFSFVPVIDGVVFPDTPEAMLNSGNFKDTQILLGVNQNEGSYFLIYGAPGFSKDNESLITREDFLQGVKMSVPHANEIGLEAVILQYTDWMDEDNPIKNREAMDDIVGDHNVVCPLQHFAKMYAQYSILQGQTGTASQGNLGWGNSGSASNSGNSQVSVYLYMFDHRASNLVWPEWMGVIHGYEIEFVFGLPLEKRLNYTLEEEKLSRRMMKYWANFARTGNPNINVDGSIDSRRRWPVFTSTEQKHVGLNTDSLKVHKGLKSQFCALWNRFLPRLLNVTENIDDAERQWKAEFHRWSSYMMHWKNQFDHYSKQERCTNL
# Assay: (§3) Inhibition of electric eel AChE using acetylthiocholine iodide as substrate preincubated for 10 mins followed by substrate addition by Ellman's method
# Conditions: not given
row,Compound,IC50 [µM]
1,CC(=O)OC1CCCN(Cc2ccc(C(=O)N/N=C/c3ccc(N)cc3)cc2)C1 (stereo not drawn),≥ 100
2,O=C(N/N=C/c1ccc(N2CCOCC2)cc1)c1ccc(CN2CCCC(O)C2)cc1 (stereo not drawn),≥ 100
3,CC(=O)OC1CCCN(Cc2ccc(C(=O)N/N=C/c3ccc(Br)cc3)cc2)C1 (stereo not drawn),≥ 100
4,Nc1ccc(/C=N/NC(=O)c2ccc(CN3CCCC(O)C3)cc2)cc1 (stereo not drawn),21.5
5,CC(=O)Oc1ccc(/C=N/NC(=O)c2ccc(CN3CCCC(OC(C)=O)C3)cc2)cc1 (stereo not drawn),≥ 100
6,O=C(N/N=C/c1ccccc1)c1ccc(CN2CCCC(O)C2)cc1 (stereo not drawn),30

# Molecular target: Acetylcholinesterase (Electrophorus electricus) (UniProt O42275)
# Assay: as §3
# Conditions: not given
row,Compound,inhibition
1,Nc1ccc(/C=N/NC(=O)c2ccc(CN3CCCC(O)C3)cc2)cc1 (stereo not drawn),Dose-dependent effect
2,O=C(N/N=C/c1ccccc1)c1ccc(CN2CCCC(O)C2)cc1 (stereo not drawn),Dose-dependent effect

# Test system: Mus musculus
# Assay: Antinociceptive activity in formalin-induced Swiss mouse model of hyperalgesia assessed as time spent licking the injected paw in last phase at 39 mM/kg, po pretreated for 1 hr followed by formalin injection and measured at 20 to 30 mins (reference value: 135.8 +/- 10.7 secs)
# Type: functional
# Conditions: not given
row,Compound,Time [s]
1,CN1CC[C@]23c4c5ccc(O)c4O[C@H]2[C@@H](O)C=C[C@H]3[C@H]1C5 [MORPHINE],3.375

# Test system: Mus musculus
# Assay: Antinociceptive activity in formalin-induced Swiss mouse model of hyperalgesia assessed as time spent licking the injected paw in early phase at 100 mM/kg, po pretreated for 1 hr followed by formalin injection and measured up to 5 mins (reference value: 74 +/- 7.7 secs)
# Type: functional
# Conditions: not given
row,Compound,Time [s]
1,CC(=O)OC1CCCN(Cc2ccc(C(=O)N/N=C/c3ccc(N)cc3)cc2)C1 (stereo not drawn),47.75
2,COc1ccc2c(c1)c(CC(=O)O)c(C)n2C(=O)c1ccc(Cl)cc1 [INDOMETHACIN],65.43
3,O=C(N/N=C/c1ccc(N2CCOCC2)cc1)c1ccc(CN2CCCC(O)C2)cc1 (stereo not drawn),62.75
